{"data": "Assay results of several laboratories", "target": "Serine/threonine-protein kinase Sgk3 (SGK3, Homo sapiens, UniProt Q96BR1)", "One construct used (Q96BR1 1-496)": "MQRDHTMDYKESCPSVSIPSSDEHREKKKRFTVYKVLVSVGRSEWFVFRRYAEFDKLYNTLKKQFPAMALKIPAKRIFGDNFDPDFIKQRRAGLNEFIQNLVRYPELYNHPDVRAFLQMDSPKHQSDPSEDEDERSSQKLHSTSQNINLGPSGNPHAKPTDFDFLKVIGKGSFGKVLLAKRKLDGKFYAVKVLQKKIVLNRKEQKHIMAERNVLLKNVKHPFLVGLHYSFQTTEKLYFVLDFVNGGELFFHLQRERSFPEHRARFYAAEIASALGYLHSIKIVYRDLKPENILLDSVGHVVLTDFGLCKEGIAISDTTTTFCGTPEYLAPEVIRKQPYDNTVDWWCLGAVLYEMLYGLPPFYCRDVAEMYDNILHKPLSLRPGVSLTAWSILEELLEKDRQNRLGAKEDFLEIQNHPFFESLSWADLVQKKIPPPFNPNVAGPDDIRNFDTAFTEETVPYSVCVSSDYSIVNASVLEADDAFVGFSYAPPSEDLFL", "note": "Each line is one published result; the experiments were not run side by side."}
{"Compound": "CC(C)(C)c1cc(C=C(C#N)C#N)cc(Br)c1O", "observed": "enzyme activity", "mode": "inhibitor", "concentration": "0.5 µM", "measurement": "remaining activity", "value": "97.7%"}
{"Compound": "Nc1ncc(-c2nc(N3CCOCC3)nc(N3CCOCC3)n2)c(C(F)F)n1", "observed": "binding", "technique": "competition with immobilised ligand", "concentration": "10 µM", "measurement": "remaining binding", "value": "44%"}
{"Compound": "COc1ncccc1-c1cnn2ccc(N3CCN(C(=O)OC(C)C)CC3)nc12", "observed": "binding", "technique": "competition with immobilised ligand", "concentration": "1 µM", "measurement": "remaining binding", "value": "100%"}
{"Compound": "O=c1[nH]c2ccccc2n1C1CCN(Cc2ccc(-c3[nH]c4cc5ncnc5cc4nc3-c3ccccc3)cc2)CC1", "observed": "cell-free assay", "concentration": "0.5 µM", "measurement": "remaining signal", "value": "108%"}
{"Compound": "Cn1cc(-c2cc(F)cc(N3CCn4c(cc5c4CCCC5)C3=O)c2CO)cc(Nc2ccc(N3CCN(C4COC4)CC3)cn2)c1=O", "observed": "enzyme activity", "mode": "inhibitor", "concentration": "0.1 µM", "measurement": "inhibition", "value": "14%"}
{"Compound": "COc1cc(Nc2ncc(F)c(Nc3ccc4c(n3)NC(=O)C(C)(C)O4)n2)cc(OC)c1OC", "observed": "binding", "concentration": "10 µM", "measurement": "inhibition", "value": "52%"}
{"Compound": "Cn1cncc1[C@](O)(COc1ccc(C#N)cc1-c1ccc(OC(F)(F)F)cc1)c1ccc(C#N)cc1", "observed": "cell-free assay", "technique": "competition with immobilised ligand", "concentration": "1 µM", "measurement": "remaining binding", "value": "100%"}
{"Compound": "Cn1cc(-c2cccc(N3CCc4c(sc5c4CC(C)(C)C5)C3=O)c2CO)cc(Nc2ccncn2)c1=O", "observed": "enzyme activity", "mode": "inhibitor", "concentration": "1 µM", "measurement": "inhibition", "value": "5%"}
{"Compound": "Cc1nn(C)cc1-c1nc2c(N3CCN(Cc4ccc(Cl)cc4)CC3)c(Cl)cnc2[nH]1", "observed": "binding", "technique": "competition with immobilised ligand", "concentration": "1 µM", "measurement": "remaining binding", "value": "100%"}
